target: T1, 5-hydroxytryptamine receptor 7 (Homo sapiens, UniProt P34969); test: Displacement of [3H]5-HT from human 5-HT7 receptor expressed in HEK293 cells after 30 mins by microbeta counting analysis; type: cell-based
T1 sequence (P34969 whole entry): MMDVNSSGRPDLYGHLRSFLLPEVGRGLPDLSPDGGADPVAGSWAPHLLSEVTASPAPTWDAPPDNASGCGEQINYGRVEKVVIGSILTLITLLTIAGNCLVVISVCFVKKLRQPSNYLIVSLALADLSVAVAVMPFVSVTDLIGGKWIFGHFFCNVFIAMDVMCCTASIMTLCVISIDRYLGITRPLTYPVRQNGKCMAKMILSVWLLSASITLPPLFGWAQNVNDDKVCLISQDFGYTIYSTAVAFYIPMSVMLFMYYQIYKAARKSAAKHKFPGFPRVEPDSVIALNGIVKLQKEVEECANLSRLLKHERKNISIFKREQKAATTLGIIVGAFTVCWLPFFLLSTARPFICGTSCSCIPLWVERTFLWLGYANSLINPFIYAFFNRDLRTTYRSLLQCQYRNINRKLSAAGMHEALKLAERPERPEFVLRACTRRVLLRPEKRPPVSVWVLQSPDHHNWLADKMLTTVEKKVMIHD

SMILES	Ki [nM]
CN(CCCN1CCN(c2ccccc2)CC1)c1cccc(Cl)c1	179
CN(CCCN1CCC(c2ccccc2)(c2ccccc2)CC1)c1cccc(O)c1	242
CN(CCCCCCN1CCN(c2ccccc2)CC1)c1cccc(O)c1	12
CN(CCCN1CCN(c2ccccc2)CC1)c1cccc(NS(C)(=O)=O)c1	39.6
CN(CCCCCCN1CCN(c2cccc(C(F)(F)F)c2)CC1)c1cccc(O)c1	95.6
CN(CCCN1CCN(c2ccc3ccccc3c2)CC1)c1cccc(O)c1	434
CN(CCCN1CCN(c2cccc3ccccc23)CC1)c1cccc(O)c1	2.9
CC(=O)Nc1cccc(N(C)CCCN2CCN(c3ccccc3)CC2)c1	161
Oc1cccc(N(CCCCCCN2CCN(c3ccccc3)CC2)Cc2ccccc2)c1	138
CCN(CCCCCCN1CCN(c2ccccc2)CC1)c1cccc(O)c1	191
OCc1cccc(NCCCN2CCN(c3ccccc3)CC2)c1	109
Oc1cccc2c1CC(N1CCN(c3ccccc3)CC1)CC2 (racemic)	81.4
Cc1[nH]c2ccc(O)cc2c1CCN1CCN(c2cccc3ccccc23)CC1	12.8
Oc1cccc(N(CCCN2CCN(c3ccccc3)CC2)Cc2ccccc2)c1	92.5
NC(=O)c1cccc(NCCCN2CCN(c3ccccc3)CC2)c1	63.3
Oc1cccc(NCCCN2CCN(c3ccccc3)CC2)c1	10.1
CN(CCCN1CCN(c2ccccc2)CC1)c1cccc(Br)c1	161
COC(=O)c1cccc(NCCCN2CCN(c3ccccc3)CC2)c1	77.9

SMILES	Ki [nM]
CN(CCN1CCN(c2ccccc2)CC1)c1cccc([N+](=O)[O-])c1	332
CN(CCCCCN1CCN(c2ccccc2)CC1)c1cccc(O)c1	16.7
Oc1cccc(NCCN2CCN(c3ccccc3)CC2)c1	252
Cc1cccc(N(C)CCCN2CCN(c3ccccc3)CC2)c1	84.8
Oc1cccc(N(CCCN2CCN(c3ccccc3)CC2)c2ccccc2)c1	90.1
CCCN(CCCN1CCN(c2ccccc2)CC1)c1cccc(O)c1	20.8
Oc1cccc(CCCCN2CCN(c3ccccc3)CC2)c1	3.1
CN(CCCN1CCC(N(c2ccccc2)c2ccccc2)CC1)c1cccc(O)c1	310
CN(CCCCCCN1CCN(c2cccc3ccccc23)CC1)c1cccc(O)c1	39.4
O=Cc1cccc(NCCCN2CCN(c3ccccc3)CC2)c1	13.2
CN(CCN1CCN(c2ccccc2)CC1)c1cccc(O)c1	161
O=S(=O)(c1ccccc1)N(CCCN1CCN(c2ccccc2)CC1)c1cccc(O)c1	12.1
CN(CCCCCCN1CCC(c2ccccc2)CC1)c1cccc(O)c1	226
CN(CCCN1CCN(c2ccccc2)CC1)c1cccc(F)c1	112
CN(CCN1CCN(c2ccccc2)CC1)c1cccc(NS(C)(=O)=O)c1	57
CCc1[nH]c2ccc(O)cc2c1CCN1CCN(c2cccc3ccccc23)CC1	6.6
Oc1cccc(CCCN2CCN(c3ccccc3)CC2)c1	40

target: T1, 5-hydroxytryptamine receptor 7; test: Displacement of [3H]5-HT from human 5-HT7 receptor expressed in HEK293 cells at 10^-5 mol/L after 30 mins by microbeta counting analysis; type: cell-based
In short: (§1)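 Membranes incubated 30 min at 25 °C with 5 nmol/L [3H]5-HT in 50 mM Tris-HCl pH 7.4 containing pargyline, CaCl2 and ascorbic acid, with the test compound at a single fixed concentration. Non-specific binding with 100 µM cold 5-HT; separation by filtration; result reported as % displacement.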

SMILES	inhibition [%]
CN(CCCCCCN1CCN(c2ccnc3cc(Cl)ccc23)CC1)c1cccc(O)c1	74
Oc1cccc(OCCN2CCN(c3ccccc3)CC2)c1	42
CN(CCN1CCN(c2ccccc2)CC1)c1cccc(N)c1	85
CN(CCN1CCN(Cc2ccccc2)CC1)c1cccc(O)c1	82
Oc1ccc2[nH]cc(CCN3CCN(c4cccc(-c5ccccc5)c4)CC3)c2c1	88

target: T1, 5-hydroxytryptamine receptor 7; test: Displacement of [3H]5-HT from human 5-HT7 receptor expressed in HEK293 cells at 10^-6 mol/L after 30 mins by microbeta counting analysis; type: cell-based; in short: as §1

SMILES	inhibition [%]
CN(CCCCCCN1CCN(c2ccnc3cc(Cl)ccc23)CC1)c1cccc(O)c1	28
Oc1cccc(OCCN2CCN(c3ccccc3)CC2)c1	21
CN(CCN1CCN(c2ccccc2)CC1)c1cccc(N)c1	40
CN(CCN1CCN(Cc2ccccc2)CC1)c1cccc(O)c1	42
Oc1ccc2[nH]cc(CCN3CCN(c4cccc(-c5ccccc5)c4)CC3)c2c1	42

target: T1, 5-hydroxytryptamine receptor 7; test: Antagonist activity at human 5-HT7 receptor expressed in CHO cells assessed as residual 5-HT-stimulated cAMP accumulation at 1 uM relative to control

SMILES	% serotonin response [%]
CN(CCCCCCN1CCN(c2ccccc2)CC1)c1cccc(O)c1	56
CN(CCCCCN1CCN(c2ccccc2)CC1)c1cccc(O)c1	69
CN(CCN1CCN(c2ccccc2)CC1)c1cccc(NS(C)(=O)=O)c1	48
